This is an account of results in ChEMBL document CHEMBL1933045, “Fused thiophene derivatives as MEK inhibitors” (Bioorg Med Chem Lett, 2012).

Data set [1] can be described thus: Inhibition of Erk phosphorylation in human HT-29 cells. The format is cell-based. Summed up: (§1)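 Values are means of two experiments, IC50 in nM.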
The next data set deals with HT-29. The data set is described as follows: Antiproliferative activity against human HT-29 cells. The format is functional, cell-based. In short, it runs like this:
as §1

The target of data set [2] is Dual specificity mitogen-activated protein kinase kinase; MEK1/2 (Homo sapiens, UniProt P36507+Q02750). As to the kind of experiment: Inhibition of human MEK using fluorescein-labelled Erk-tide as substrate after 20 mins by IMAP assay. In short, it runs like this:
as §1

Data set [3] is described as follows: Aqueous solubility of the compound at pH 7.4. The class given is physicochemical.
A short description of data set [4]: Intrinsic clearance in rat hepatocytes assessed per 10^6 cells. The format is ADME, cell-based, Hepatocyte. Conditions: read-out: CLH.
A short description of data set [5]: Cmax in mouse at 10 mg/kg, po. The class given is ADME, organism-based. The arrangement: dose 10 mg/kg, route oral. To be noted: in vivo. Summed up:
(§2)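 Female nude mice, single oral dose 10 mg/kg; plasma drug levels measured over time; Cmax and AUClast derived.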

A short description of data set [6]: AUC (0 to last) in mouse at 10 mg/kg, po. The class given is ADME, organism-based. The arrangement: time 0 - last, dose 10 mg/kg, route oral. Conditions: plasma. Summed up:
as §2

Data set [7] relates to Mus musculus. The data set is described as follows: Inhibition of Erk phosphorylation in PMA-stimulated whole blood in nude mouse bearing human HT-29 cells at 50 mg/kg, po after 1 hr. The class given is functional, organism-based. The arrangement: dose 50 mg/kg. In short, it runs like this:
(§3)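 Nude mice bearing HT-29 tumours, dosed p.o. with vehicle (0 h) or 50 mg/kg compound; pERK measured in PMA-stimulated whole blood at 1, 6 and 18 h post dose. Plasma drug by LC–MS/MS; significance versus vehicle by one-way ANOVA with Bonferroni post test.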

The test system of data set [8] is Mus musculus. The data set is described as follows: Inhibition of Erk phosphorylation in PMA-stimulated whole blood in nude mouse bearing human HT-29 cells at 50 mg/kg, po after 6 hrs. The class given is functional, organism-based. The arrangement: dose 50 mg/kg. Summed up: as §3
In data set [9] the test system is Mus musculus. As to the kind of experiment: Inhibition of Erk phosphorylation in PMA-stimulated whole blood in nude mouse bearing human HT-29 cells at 50 mg/kg, po after 18 hrs relative to control. Conditions: HT-29, Blood. The class given is functional. Summed up:
as §3

Data set [10] deals with Mus musculus. The data set is described as follows: Inhibition of Erk phosphorylation in human HT-29 cells xenografted in nude mouse at 50 mg/kg, po after 18 hrs. (Xenograft models place foreign cells or tissue in a host animal.)

The structures appear in SMILES notation. Values after ≈ are worked out from the molar mass of the structure shown. Active and inactive are the calls of the source. The calls are words filed in the database; no cut-off is given here.

Broadly, the IC50 is the concentration that inhibits the measured activity by half. Lower therefore signals greater potency in that assay. One may read the solubility as the dissolved amount per volume that the medium holds. The term Cmax denotes the maximum level reached in the sampled fluid or tissue. What is called AUC(0-t) is exposure summed from dosing to a finite time, without extrapolation to infinity. A higher AUC(0-t) goes with more exposure. As a reminder, the inhibition in vivo is the change of the read-out against control, counted positive when it falls. A low value points to little suppression.

As for `CC1(C)CNC(=O)c2sc(Nc3ccc(I)cc3F)c(C(=O)NCCCO)c2C1`, the IC50 in [1] is 140 nM; in the data set on HT-29 it was 6210 nM; in data set [2], 309 nM.

Regarding `CC1(C)CNC(=O)c2sc(Nc3ccc(I)cc3Cl)c(C(=O)N3CCNCC3)c2C1`, the values for the IC50 (in data set [1]; in the data set on HT-29; in data set [2]) were 45 nM, 1040 nM and 456 nM, respectively.

For `CC1(C)CNC(=O)c2sc(Nc3ccc(I)cc3F)c(C(=O)N[C@@H]3CCCNC3)c2C1`, the results for the IC50 (in data set [1]; with HT-29; in data set [2]) were 5 nM, 91 nM and 22 nM, respectively.

As for `CC(C)(N)CNC(=O)c1c(Nc2ccc(I)cc2Cl)sc2c1CC(C)(C)CNC2=O`, the IC50 was found to be 13 nM in [1], 113 nM in the data set with HT-29 and 18 nM in data set [2].

With `CC1(C)CNC(=O)c2sc(Nc3ccc(I)cc3F)c(C(N)=O)c2C1`, the results for the IC50 (with HT-29; in data set [2]) were 158 nM and 9 nM, respectively.

Turning to `CC1(C)CNC(=O)c2sc(Nc3ccc(I)cc3F)c(C(=O)NOC[C@H](O)CO)c2C1`, the IC50 in data set [1] amounted to 51 nM; with HT-29, 1580 nM; in data set [2] it was 6 nM.

Consider `CC1(C)CNC(=O)c2sc(Nc3ccc(I)cc3F)c(C(=O)NOCCO)c2C1`, for which the IC50 in data set [1] was found to be 18 nM; in the data set with HT-29, 340 nM; in data set [2] it was 7 nM.

Regarding `CNC(=O)c1c(Nc2ccc(I)cc2Cl)sc2c1CC(C)(C)CNC2=O`, the IC50 in data set [1] turned out to be 224 nM; in the data set with HT-29, 1630 nM; in data set [2], 226 nM.

For `CC1(C)CNC(=O)c2sc(Nc3ccc(I)cc3F)c(C(=O)N[C@@H]3CCNC3)c2C1`, the half-maximal inhibitory concentration (IC50) stood at 9 nM in [1], 54 nM in the data set on HT-29 and 8 nM in data set [2].

As to `CC1(C)CNC(=O)c2sc(Nc3ccc(I)cc3F)nc2C1`, the values for the half-maximal inhibitory concentration (IC50) (in data set [1]; in the data set on HT-29; in data set [2]) were 1540 nM, 8870 nM and 946 nM, respectively.

Regarding `CC1(C)CNC(=O)c2sc(Nc3ccc(I)cc3Cl)c(C(=O)NCC[C@@H](O)CO)c2C1`, the IC50 was 717 nM in data set [1], 12100 nM with HT-29 and 200 nM in data set [2].

Turning to `CCOC(=O)c1c(Nc2ccc(I)cc2F)sc2c1CC(C)(C)CNC2=O`, the IC50 in data set [2] worked out at 305 nM.

`CC1(C)CNC(=O)c2sc(Nc3ccc(I)cc3Cl)c(C(N)=O)c2C1`: the IC50 worked out at 92 nM in data set [1], 596 nM with HT-29 and 13 nM in [2]. Also, the solubility entry in data set [3] (buffer) is listed as “Insoluble”.

For `CC1(C)CNC(=O)c2sc(Nc3ccc(I)cc3F)c(C(=O)NC[C@H]3CCCN3)c2C1`, the IC50 in [1] was 22 nM; in the data set on HT-29, 120 nM; in [2], 42 nM.

On to `CC1(C)CNC(=O)c2sc(Nc3ccc(I)cc3Cl)c(C(=O)NOC[C@H](O)CO)c2C1`, for which the IC50 in data set [1] was found to be 76 nM; in the data set with HT-29, 896 nM; in data set [2], 9 nM.

`CC1(C)CNC(=O)c2sc(Nc3ccc(I)cc3F)c(C(=O)O)c2C1`: the IC50 in data set [1] is 978 nM; in data set [2], 14 nM.

Regarding `CCOC(=O)c1c(Nc2ccc(I)cc2Cl)sc2c1CC(C)(C)CNC2=O`, the IC50 in [2] is listed as 2617 nM.

Turning to `CC(C)(N)CNC(=O)c1c(Nc2ccc(I)cc2F)sc2c1CC(C)(C)CNC2=O`, the values for the half-inhibitory concentration (IC50) (in data set [1]; in the data set on HT-29; in data set [2]) were 6 nM, 79 nM and 14 nM, respectively. The solubility in data set [3] (aqueous, read-out: solubility) was 210 µM (≈ 114 µg/mL). For the same compound, in data set [4], the hepatocyte CLint was 2.6 µL/min/1e6 cells. This compound also came in with a Cmax in data set [5] of 323 ng/mL. The compound also displayed an AUC(0-t) in data set [6] of 1240 ng·h/mL. The inhibition result in the data set on Mus musculus [7] and with Mus musculus [8] was “Active” in each case. The compound further registered an inhibition in vivo at 50 mg/kg in the data set with Mus musculus [9] of 35%. Also, in the data set with Mus musculus [10], the inhibition result is “inactive”.

Regarding `CC1(C)CNC(=O)c2sc(Nc3ccc(I)cc3Cl)c(C(=O)NC[C@@H](O)CO)c2C1`, the figures for the IC50 (in [1]; with HT-29; in data set [2]) were 43 nM, 710 nM and 28 nM, respectively.
